One assay is filed under the species Homo sapiens. As to the kind of experiment: Selectivity ratio of Ki for human CB1 receptor to Ki for human CB2 receptor. Put shortly: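 Ki ratio from radioligand displacement on membranes overexpressing human CB1 (7.16 µg, 0.39 nM radioligand) or CB2 (3.8 µg, 0.11 nM radioligand). Incubation 90 min at 30 °C in Tris/EGTA/MgCl2/BSA buffer, pH 7.4, then GF/C filtration and scintillation counting; nonspecific binding with 10 µM reference ligand. IC50 from Hill plots; three independent experiments in triplicate.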

The target in assay [1] is T1, Cannabinoid receptor 2 (Homo sapiens, UniProt P34972). The assay can be described thus: Displacement of [3H]CP-55940 from human recombinant CB2 receptor. Summed up:
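Membranes from cells recombinantly overexpressing CB2 (Bmax 4.7 pmol/mg protein), 3.8 µg, in binding buffer (50 mM Tris-HCl, 2.5 mM EGTA, 5 mM MgCl2, 0.5 mg/mL fatty-acid-free BSA, pH 7.4) with 0.11 nM radioligand. Compounds were tested at varying concentrations, with nonspecific binding defined by 10 µM reference ligand. Incubation was 90 min at 30 °C, followed by PEI-soaked GF/C filtration and scintillation counting. Data were normalized and Hill-linearized to give IC50 and Ki (three experiments, triplicate).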

The target in assay [2] is T2, Cannabinoid receptor 1 (Homo sapiens, UniProt P21554). The assay can be described thus: Displacement of [3H]CP-55940 from human recombinant CB1 receptor.
T2 sequence (P21554 whole entry): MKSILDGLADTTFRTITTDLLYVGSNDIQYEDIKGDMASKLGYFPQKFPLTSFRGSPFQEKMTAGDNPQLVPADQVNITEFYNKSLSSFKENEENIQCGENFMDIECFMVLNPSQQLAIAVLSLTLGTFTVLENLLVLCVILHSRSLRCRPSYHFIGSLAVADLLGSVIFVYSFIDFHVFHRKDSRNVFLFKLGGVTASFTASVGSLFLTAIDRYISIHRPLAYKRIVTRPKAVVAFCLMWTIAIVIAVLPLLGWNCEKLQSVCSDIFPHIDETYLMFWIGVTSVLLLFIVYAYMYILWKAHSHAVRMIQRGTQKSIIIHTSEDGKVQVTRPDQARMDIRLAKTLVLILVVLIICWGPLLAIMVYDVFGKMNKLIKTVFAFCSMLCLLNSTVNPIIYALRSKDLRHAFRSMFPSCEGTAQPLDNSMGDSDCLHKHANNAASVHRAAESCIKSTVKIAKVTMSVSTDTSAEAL
In assay [3] the target is T1, Cannabinoid receptor 2. The assay can be described thus: Agonist activity at human CB2 receptor expressed in CHO-K1 cells assessed as forskolin-stimulated cAMP release. The conditions noted are these: filed as partial agonist. The format is functional, cell-based. Put shortly: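 CHO-K1 cells expressing hCB2, plated at 3×10^5 cells/mL overnight, were preincubated 10 min in supplement-free RPMI 1640 with 500 µM IBMX. Test compounds were added at several concentrations for 30 min at 37 °C, then 20 µM forskolin for a further 30 min at 37 °C. Intracellular cAMP was read by EFC chemiluminescence, with a high-affinity CB ligand as positive control.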

Assay [4] addresses T2, Cannabinoid receptor 1. The assay can be described thus: Binding affinity to CB1 receptor.
Assay [5] is described as follows: Selectivity ratio of Ki for CB1 receptor to Ki for CB2 receptor.
For assay [6], the target named is T1, Cannabinoid receptor 2. As to the kind of experiment: Binding affinity to CB2 receptor.

Molecules are shown by their SMILES.

T1 sequence (P34972 whole entry): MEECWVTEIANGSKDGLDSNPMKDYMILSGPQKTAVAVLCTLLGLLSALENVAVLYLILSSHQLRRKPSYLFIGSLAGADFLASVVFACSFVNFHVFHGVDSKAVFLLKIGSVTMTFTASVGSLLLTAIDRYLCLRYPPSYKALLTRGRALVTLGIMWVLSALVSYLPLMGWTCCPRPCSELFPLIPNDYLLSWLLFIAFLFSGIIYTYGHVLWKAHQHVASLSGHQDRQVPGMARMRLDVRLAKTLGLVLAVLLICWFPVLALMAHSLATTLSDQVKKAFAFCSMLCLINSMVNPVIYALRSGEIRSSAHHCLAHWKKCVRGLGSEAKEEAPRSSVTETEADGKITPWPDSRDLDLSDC

Consider `CCCCCN(CCCCC)C(=O)c1ccccc1C(=O)Nc1ccc(Br)cc1`, for which the Ratio Ki in the assay filed under Homo sapiens was more than 2. The values for the Ki on Cannabinoid receptor 2 [1] and on Cannabinoid receptor 1 [2] were less than 25 nM and more than 50 nM, respectively.
`CCCn1c(C)c(C(=O)c2cccc3cc(OC)ccc23)c2ccccc21`: the Ratio Ki in the assay listed under Homo sapiens was more than 333. The Ki at Cannabinoid receptor 1 [2] is more than 10000 nM.
On to `CCCCCCc1cc(O)c2c(c1)OC(C)(C)C1=C2CCN(C)C1`, for which the Ratio Ki in the assay filed under Homo sapiens was more than 27. For the same compound, the inhibition constant (Ki) is 1.78 nM on Cannabinoid receptor 2 [1] and more than 50 nM at Cannabinoid receptor 1 [2]. Further, the Activity result at Cannabinoid receptor 2 [3] is “Partial agonist”.
On to `CCCCSc1nc2c(c(=O)n1CCc1ccccc1)C1(CCCC1)Cc1ccccc1-2`, for which, in the assay filed under Homo sapiens, the Ratio Ki is more than 2. For the same compound, the Ki on Cannabinoid receptor 2 [1] was less than 25 nM; on Cannabinoid receptor 1 [2] it was more than 50 nM.
With `CCCN1Cc2c(n(S(=O)(=O)CC)c3ccc(C(=O)N4CCC(C)CC4)cc23)C1`, in the assay filed under Homo sapiens, the Ratio Ki was found to be 54.
`CCCCCCC(C)(C)c1cc(OC)c(C2(O)CCOCC2)c(OC)c1`: the Ratio Ki in the assay filed under Homo sapiens was more than 29. The values for the Ki on Cannabinoid receptor 2 [1] and at Cannabinoid receptor 1 [2] were 342 nM and more than 10000 nM, respectively.
As to `O=C(NCC1CCOCC1)c1cnc(Nc2ccc(Cl)cc2Cl)nc1C(F)(F)F` [GW842166X], the Ratio Ki in the assay listed under Homo sapiens is more than 600. For the same compound, the EC50 on Cannabinoid receptor 1 [2] is more than 30000 nM.
`CCCCCCC(C)(C)c1cc(OC)c([C@H]2C=C(CO)[C@@H]3C[C@H]2C3(C)C)c(OC)c1` registered a Ki on Cannabinoid receptor 1 [4] of 10000 nM.
`Cc1cccc(-c2nnc(SCC(=O)NC3CCCCC3)n2Cc2ccccc2)c1`: in the assay filed under Homo sapiens, the Ratio Ki is more than 2. Besides, the Ki on Cannabinoid receptor 2 [1] is less than 25 nM; on Cannabinoid receptor 1 [2], more than 50 nM.
In the case of `CCCCCC(C)(C)c1cc(OC)c2c(c1)OC(C)(C)[C@@H]1CCC(C)=C[C@@H]21`, the Ratio Ki in the assay filed under Homo sapiens came out at 174.
The same measure, in the same setting: in the case of `CCS(=O)(=O)n1c2c(c3cc(C(=O)N4CCC(OC)CC4)ccc31)CN(C1CCCC1)C2` it was 77.
Turning to `CCCCCn1cc(C(=O)c2cc3ccccc3cc2OC)c2ccccc21`, the Ratio Ki in assay [5] worked out at 53. For the same compound, the Ki stood at 381 nM at Cannabinoid receptor 1 [4] and 7.2 nM at Cannabinoid receptor 2 [6].
Regarding `CN1CCCC[C@@H]1Cn1cc(C(=O)c2cc([N+](=O)[O-])ccc2I)c2ccccc21`, the Ratio Ki in assay [5] was 331. The Ki on Cannabinoid receptor 1 [4] worked out at 5000 nM; at Cannabinoid receptor 2 [6], 15.1 nM.
Turning to `COc1ccc2c(c1)c(CCN1CCOCC1)c(C)n2C(=O)c1cccc(Cl)c1Cl`, the Ratio Ki in assay [5] stood at 160.
Take `COc1ccc2c(c1)c(CC(=O)N1CCOCC1)c(C)n2C(=O)c1cccc(Cl)c1Cl`: in the assay listed under Homo sapiens, the Ratio Ki was 146.
As for `CCCCCn1c(C)c(C(=O)c2c(OC)ccc3ccccc23)c2ccccc21`, the Ratio Ki in the assay filed under Homo sapiens was 34. For the same compound, on Cannabinoid receptor 1 [2], the Ki is 1380 nM.
Consider `CCCCCCC(C)(C)c1cc(O)c2c(c1)oc(=O)c1ccc(O)cc12`, for which the Ratio Ki in the assay filed under Homo sapiens stood at 488. The Ki on Cannabinoid receptor 2 [1] is 0.82 nM; at Cannabinoid receptor 1 [2], 400 nM.
With `CC1CCN(C(=O)c2ccc3c(c2)c2c(n3S(C)(=O)=O)CN(C3CCCC3)C2)CC1`, the Ratio Ki in the assay filed under Homo sapiens is 35.
As for `CCCn1cc(C(=O)c2ccc(C)c3ccccc23)c2ccccc21`, the Ratio Ki in the assay filed under Homo sapiens turned out to be 173. In addition, the Ki on Cannabinoid receptor 1 [2] came to 1050 nM.
`CCOc1ccc(N(CC(=O)N[C@@H](C)CC)S(=O)(=O)c2ccc(Br)cc2)cc1`: the Ratio Ki in the assay filed under Homo sapiens was more than 2. Besides, the Ki was less than 25 nM on Cannabinoid receptor 2 [1] and more than 50 nM at Cannabinoid receptor 1 [2].
The corresponding values for `CCCCCCC(C)(C)c1cc(OC)c([C@@]2(O)CCC[C@@H](C)C2)c(OC)c1` are 220, 23 nM and 5060 nM.
For `CC(=O)n1c2c(c3cc(C(=O)N4CCC(C)CC4)ccc31)CN(C1CCCC1)C2`, the Ratio Ki in the assay filed under Homo sapiens was found to be 26.
Take `CCc1ccccc1NC(=O)CSc1nnc(-c2ccccc2OC)n1-c1ccccc1`: the Ratio Ki in the assay filed under Homo sapiens was more than 23. Besides, the Ki on Cannabinoid receptor 2 [1] is 2.1 nM; at Cannabinoid receptor 1 [2], more than 50 nM.
With `CCCC(C)(C)c1ccc2c(c1)OC(C)(C)[C@@H]1CC=C(C)C[C@@H]21`, the Ratio Ki in the assay filed under Homo sapiens was found to be 35; in assay [5], 199. The Ki on Cannabinoid receptor 2 [1] is 0.023 nM; at Cannabinoid receptor 1 [2] it was 0.797 nM; at Cannabinoid receptor 1 [4], 677 nM; on Cannabinoid receptor 2 [6], 3.4 nM.
As to `COc1ccc(OC)c(N(CC(=O)NCc2ccncc2)S(=O)(=O)c2ccc(C)cc2)c1`, the Ratio Ki in the assay listed under Homo sapiens was more than 37. Also, the Ki on Cannabinoid receptor 2 [1] is 1.35 nM; at Cannabinoid receptor 1 [2] it was more than 50 nM.
With `COc1ccc2c(c1)c(CN1CCOCC1)c(C)n2C(=O)c1cccc(Cl)c1Cl`, the Ratio Ki in the assay filed under Homo sapiens came to 153.

Values taken from ChEMBL document CHEMBL1139386, “Discovery of novel CB2 receptor ligands by a pharmacophore-based virtual screening workflow” (J Med Chem, 2009).
